The subject of assay [1] is KB. Put plainly: Cytotoxicity against human KB cells. Format: functional, cell-based. The procedure, abridged:
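Human oral epidermoid carcinoma (KB) cells were tested following previously established protocols. EC50 values were reported in μM as mean ± SEM from three separate experiments.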

Assay [2] deals with P388. In words: Antitumor activity in iv dosed mouse implanted with P388 xenografts. Format: functional, organism-based. The method, boiled down: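 This was a P388 murine lymphocytic leukemia model in which both the leukemia cells and the treatment were delivered intravenously.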
The test system of assay [3] is P388. In words: Antitumor activity in P388 cells xenografted mouse at 0.4 mg/kg body weight, ip for 5 days/week relative to control. The assay is classed as functional. Conditions: route intraperitoneal. The procedure, abridged:
(§1)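 Mice carried murine P388 lymphocytic leukemia cells implanted intraperitoneally. Treatment was given i.p. daily, 5 days per week. Activity was expressed as % T/C, treated versus control.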

Assay [4] relates to P388. In words: Antitumor activity in P388 cells xenografted mouse at 0.2 mg/kg body weight, ip for 5 days/week relative to control. Format: functional. Conditions: route intraperitoneal. The method, boiled down:
as §1

Molecules are shown by their SMILES. The source made the active and inactive calls. The rule behind the calls is not given here.

The term EC50 denotes the concentration giving half of the maximal effect. A high value points to a less potent agent. `CC(=O)O[C@H]1O[C@H]([C@@]2(O)c3cccc(O)c3C(=O)c3c(O)cc(C)cc32)[C@H](O)[C@@H](OC(=O)C=C(C)C)[C@H]1O` [ALVARADOIN I] yielded an EC50 in assay [1] of 12500 nM.
As for `CC(=O)O[C@H]1O[C@H]([C@@H]2c3cccc(O)c3C(=O)c3c(O)cc(C)cc32)[C@H](O)[C@@H](O)[C@H]1O` [ALVARADOIN F], the result in assay [2] was inactive. Further, the Activity in assay [3] turned out to be 115%. In addition, in assay [1], the response was half-maximal at 65 nM (EC50).
As to `CC(=O)O[C@H]1O[C@H]([C@]2(O)c3cccc(O)c3C(=O)c3c(O)cc(C)cc32)[C@H](O)[C@@H](O)[C@H]1O` [ALVARADOIN N], it took 2940 nM to reach a half-maximal effect in assay [1] (EC50).
The molecule `CC[C@@]1(O)C(=O)OCc2c1cc1n(c2=O)Cc2cc3ccccc3nc2-1` [CAMPTOTHECIN] came in with an EC50 in assay [1] of 3.6 nM.
On to `CC(=O)O[C@@H]1O[C@@H]([C@H]2c3cccc(O)c3C(=O)c3c(O)cc(C)cc32)[C@H](O)[C@@H](OC(=O)C=C(C)C)[C@H]1O` [ALVARADOIN H], for which, in assay [1], the EC50 was found to be 1070 nM.
Turning to `CC(=O)O[C@H]1O[C@H]([C@]2(O)c3cccc(O)c3C(=O)c3c(O)cc(C)cc32)[C@H](O)[C@@H](OC(=O)C=C(C)C)[C@H]1O` [ALVARADOIN J], a half-maximal response in assay [1] (EC50) required 15900 nM.
`CC(C)=CC(=O)O[C@@H]1[C@H](O)[C@@H](O)[C@@H]([C@@H]2c3cccc(O)c3C(=O)c3c(O)cc(C)cc32)O[C@@H]1O` [ALVARADOIN K]: in assay [1], the EC50 stood at 270 nM.
Turning to `CC(=O)O[C@@H]1O[C@@H]([C@H]2c3cccc(O)c3C(=O)c3c(O)cc(C)cc32)[C@H](O)[C@@H](O)[C@H]1O` [ALVARADOIN E], the outcome in assay [2] was inactive. For the same molecule, the Activity in assay [4] worked out at 125%. Moreover, in assay [1], the EC50 is 50 nM.
`CC(=O)O[C@H]1O[C@H]([C@@H]2c3cccc(O)c3C(=O)c3c(O)cc(C)cc32)[C@H](O)[C@@H](OC(=O)C=C(C)C)[C@H]1O` [ALVARADOIN G] returned an EC50 in assay [1] of 650 nM.
As to `CC(C)=CC(=O)O[C@@H]1[C@H](O)[C@@H](O)[C@@H]([C@H]2c3cccc(O)c3C(=O)c3c(O)cc(C)cc32)O[C@@H]1O` [ALVARADOIN L], the EC50 in assay [1] was determined as 590 nM. The EC50 values of the last two molecules are within 1.5-fold of each other.
With `CC(C)=CC(=O)O[C@@H]1[C@@H](O)[C@@H]([C@H]2c3cccc(O)c3C(=O)c3c(O)cc(C)cc32)O[C@H](O)[C@@H]1O` [ALVARADOIN M], the EC50 in assay [1] amounted to 380 nM.
`Cc1cc(O)c2c(c1)C(=O)c1cccc(O)c1C2=O` [CHRYSOPHANOL] returned a half-maximal effective concentration (EC50) in assay [1] greater than 20000 nM.

Values taken from ChEMBL document CHEMBL1143725, “Alvaradoins E-N, antitumor and cytotoxic anthracenone C-glycosides from the leaves of Alvaradoa haitiensis” (J Nat Prod, 2007).
